Assay results: ChEMBL document CHEMBL4613315, “Design of First-in-Class Dual EZH2/HDAC Inhibitor: Biochemical Activity and Biological Evaluation in Cancer Cells” (ACS Med Chem Lett, 2020)

Key:
[1] = tested on: U-937; assay: Cytotoxicity against human U937 cells assessed as reduction in cell viability at 25 uM incubated for 72 hrs by CellTiter-Glo Luminescent cell viability assay relative to control; assay type: functional; conditions: U-937, 72 h
Procedure, shortened: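 Viability after 72 h of single-agent or combined treatment with the HDAC inhibitor (0.05–0.25 μM) and the EZH2 inhibitor. EZH2 inhibitor range: U937 5–25 μM; RH4 10–50 μM. Synergy was assessed by combination index and isobologram analysis.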

[2] = molecular target: Histone-lysine N-methyltransferase EZH2 (Homo sapiens, UniProt Q15910); assay: Inhibition of EZH2 in human RH4 cells assessed as H3K27me3 level at 50 uM incubated for 72 hrs by Western blot analysis; assay type: cell-based
[3] = molecular target: Histone deacetylase (Homo sapiens) (UniProt Q13547+O15379+Q9UBN7+Q92769+Q9UQL6+Q8WUI4+Q9BY41+Q96DB2+P56524+Q9UKV0+Q969S8); assay: Inhibition of HDAC in human U937 cells assessed as Ac-H3 level at 50 uM incubated for 120 hrs by Western blot analysis (reference value: 1); assay type: cell-based; conditions: U-937
[4] = molecular target: T1, Protein deacetylase HDAC6 (Homo sapiens) (UniProt Q9UBN7); assay: Inhibition of HDAC6 in human RH4 cells assessed as acetylated alpha-tubulin level at 50 uM in presence of vorinostat incubated for 72 hrs by Western blot analysis (reference value: 1); assay type: cell-based
T1 sequence (whole entry): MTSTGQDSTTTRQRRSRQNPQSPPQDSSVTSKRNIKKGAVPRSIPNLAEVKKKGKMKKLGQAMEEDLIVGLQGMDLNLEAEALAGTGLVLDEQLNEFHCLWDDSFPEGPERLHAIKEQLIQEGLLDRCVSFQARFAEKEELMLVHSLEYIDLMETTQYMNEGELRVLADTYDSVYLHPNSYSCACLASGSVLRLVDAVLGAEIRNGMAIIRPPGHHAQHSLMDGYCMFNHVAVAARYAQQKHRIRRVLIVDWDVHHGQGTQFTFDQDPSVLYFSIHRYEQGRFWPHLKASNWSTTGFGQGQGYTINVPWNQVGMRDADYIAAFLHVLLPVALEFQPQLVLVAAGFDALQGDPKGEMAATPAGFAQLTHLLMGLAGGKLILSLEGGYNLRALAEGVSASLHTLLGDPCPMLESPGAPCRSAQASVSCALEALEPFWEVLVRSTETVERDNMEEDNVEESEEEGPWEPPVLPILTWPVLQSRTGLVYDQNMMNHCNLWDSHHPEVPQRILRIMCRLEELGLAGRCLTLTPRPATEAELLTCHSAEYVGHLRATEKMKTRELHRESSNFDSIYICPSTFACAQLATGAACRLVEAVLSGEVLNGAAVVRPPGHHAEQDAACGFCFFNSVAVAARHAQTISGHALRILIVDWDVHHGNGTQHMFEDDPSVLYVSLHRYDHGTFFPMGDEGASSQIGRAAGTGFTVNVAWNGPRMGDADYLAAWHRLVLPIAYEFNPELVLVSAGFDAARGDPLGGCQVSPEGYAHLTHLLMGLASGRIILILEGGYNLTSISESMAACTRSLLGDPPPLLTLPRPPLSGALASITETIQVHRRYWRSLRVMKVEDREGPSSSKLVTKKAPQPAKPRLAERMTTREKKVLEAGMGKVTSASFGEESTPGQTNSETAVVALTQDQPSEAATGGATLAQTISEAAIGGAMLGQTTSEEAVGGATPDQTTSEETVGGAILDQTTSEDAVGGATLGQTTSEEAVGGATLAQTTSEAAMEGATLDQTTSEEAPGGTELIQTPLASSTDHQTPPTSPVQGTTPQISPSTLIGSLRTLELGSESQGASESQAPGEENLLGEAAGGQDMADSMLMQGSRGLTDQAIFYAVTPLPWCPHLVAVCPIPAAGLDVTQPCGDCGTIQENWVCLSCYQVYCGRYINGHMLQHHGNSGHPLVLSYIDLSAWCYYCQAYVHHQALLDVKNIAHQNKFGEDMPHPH
Procedure, shortened: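 RH4 cells co-treated with EZH2 inhibitor at 50 μM plus HDAC inhibitor at 0.15 μM; Western blot after 72 or 96 h for H3K27me3 or acetyl-tubulin, vinculin loading control; densitometry normalized to loading control then DMSO vehicle.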

[5] = molecular target: Histone deacetylase 3 (Homo sapiens, UniProt O15379); assay: Inhibition of human recombinant HDAC3 using AMC-K(Ac)GL as substrate by fluorescence based assay
[6] = molecular target: T2, Histone deacetylase 8 (Homo sapiens, UniProt Q9BY41); assay: Inhibition of human recombinant HDAC8 using AMC-K(Ac)GL as substrate by fluorescence based assay
T2 sequence (Q9BY41 whole entry): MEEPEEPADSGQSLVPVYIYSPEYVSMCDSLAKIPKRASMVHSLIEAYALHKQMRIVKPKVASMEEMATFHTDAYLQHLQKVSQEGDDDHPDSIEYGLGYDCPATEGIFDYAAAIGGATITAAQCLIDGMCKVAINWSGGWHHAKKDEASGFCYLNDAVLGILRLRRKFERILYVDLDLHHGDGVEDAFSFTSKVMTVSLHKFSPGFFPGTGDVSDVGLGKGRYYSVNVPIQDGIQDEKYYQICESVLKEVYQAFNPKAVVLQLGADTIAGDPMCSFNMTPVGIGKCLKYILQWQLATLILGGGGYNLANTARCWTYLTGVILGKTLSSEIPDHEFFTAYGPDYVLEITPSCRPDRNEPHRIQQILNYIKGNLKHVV

[7] = Cytotoxicity against human RH4 cells assessed as reduction in cell viability at 20 uM incubated for 96 hrs by CellTiter-Glo Luminescent cell viability assay relative to control; assay type: functional; conditions: Rh4, 96 h
Procedure, shortened: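 Viability of U937 (5–25 μM) and RH4 (5–35 μM) cells after 48, 72 and 96 h of treatment at increasing concentrations.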

[8] = tested on: U-937; assay: Induction of apoptosis in human U937 cells assessed as late apoptotic cells at 10 uM incubated for 72 hrs by annexin V-FITC staining based flow cytometry (reference value: 0.7 %); assay type: functional
[9] = tested on: U-937; assay: Induction of apoptosis in human U937 cells assessed as necrotic cells at 10 uM incubated for 72 hrs by annexin V-FITC staining based flow cytometry (reference value: 0.5 %); assay type: functional
[10] = Cell cycle arrest in human RH4 cells assessed as S accumulation at 28 uM incubated for 72 hrs by propidium iodide staining based flow cytometry (reference value: 29.9 %); assay type: functional
[11] = Induction of apoptosis in human RH4 cells assessed as early apoptotic cells at 28 uM incubated for 72 hrs by annexin V-FITC staining based flow cytometry (reference value: 10.8 %); assay type: functional
[12] = tested on: U-937; assay: Cell cycle arrest in human U937 cells assessed as increase in subG1 accumulation incubated for 72 hrs by propidium iodide staining based assay; assay type: functional
[13] = species: Homo sapiens; assay: Cell cycle arrest in human RH4 cells assessed as increase in subG1 accumulation incubated for 72 hrs by propidium iodide staining based assay; assay type: functional
[14] = tested on: U-937; assay: Induction of differentiation of human U937 cells assessed as increase in CD11b level at 10 uM incubated for 72 hrs by flow cytometry analysis; assay type: functional
Procedure, shortened: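 U937 cells were treated for 72 h at 10 and 25 μM, and surface CD11b expression was measured as a differentiation marker.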

Sequence of Histone deacetylase 3 (O15379 whole entry): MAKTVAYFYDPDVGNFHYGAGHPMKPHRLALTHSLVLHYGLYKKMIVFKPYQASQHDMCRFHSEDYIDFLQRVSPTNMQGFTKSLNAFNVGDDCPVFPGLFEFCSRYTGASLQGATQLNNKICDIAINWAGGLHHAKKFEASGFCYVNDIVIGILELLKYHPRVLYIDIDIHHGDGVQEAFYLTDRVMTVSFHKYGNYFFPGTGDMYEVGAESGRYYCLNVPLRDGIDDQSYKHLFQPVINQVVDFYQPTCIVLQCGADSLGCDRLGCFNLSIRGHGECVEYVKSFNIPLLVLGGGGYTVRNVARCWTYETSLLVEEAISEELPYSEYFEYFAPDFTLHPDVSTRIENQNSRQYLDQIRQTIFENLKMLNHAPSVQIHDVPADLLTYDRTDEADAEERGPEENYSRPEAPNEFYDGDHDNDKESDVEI
Sequence of Histone-lysine N-methyltransferase EZH2 (Q15910 whole entry, looked up): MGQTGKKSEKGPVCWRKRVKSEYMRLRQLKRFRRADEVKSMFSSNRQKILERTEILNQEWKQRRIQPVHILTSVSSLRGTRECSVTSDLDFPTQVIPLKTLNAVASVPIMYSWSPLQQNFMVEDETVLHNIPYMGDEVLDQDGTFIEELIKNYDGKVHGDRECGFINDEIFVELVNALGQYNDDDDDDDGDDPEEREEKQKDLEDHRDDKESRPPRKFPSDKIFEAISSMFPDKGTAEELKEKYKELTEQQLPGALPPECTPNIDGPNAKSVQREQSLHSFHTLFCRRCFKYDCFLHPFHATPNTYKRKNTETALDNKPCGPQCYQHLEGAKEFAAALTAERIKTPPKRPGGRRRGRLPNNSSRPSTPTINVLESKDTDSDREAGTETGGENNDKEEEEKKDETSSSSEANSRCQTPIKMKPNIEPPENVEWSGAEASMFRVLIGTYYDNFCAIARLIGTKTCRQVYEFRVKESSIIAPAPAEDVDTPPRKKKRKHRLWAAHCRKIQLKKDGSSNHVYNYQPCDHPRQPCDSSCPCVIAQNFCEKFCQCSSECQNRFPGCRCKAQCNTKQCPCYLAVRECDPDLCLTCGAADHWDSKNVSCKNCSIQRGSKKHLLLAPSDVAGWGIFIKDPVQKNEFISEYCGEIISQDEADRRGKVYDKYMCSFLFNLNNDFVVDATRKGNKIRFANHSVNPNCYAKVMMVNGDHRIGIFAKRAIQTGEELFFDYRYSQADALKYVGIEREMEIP

fold change (FC) [2]	fold change (FC) [3]	fold change (FC) [4]	IC50 [5] [nM]	IC50 [6] [nM]	Structure (SMILES)	inhibition at 25 µM [1] [%]	inhibition at 20 µM [7] [%]	Activity [8] [%]	Activity [9] [%]	Activity [10] [%]	Activity [11] [%]	Activity [12]	Activity [13]	fold change (FC) [14]
0.3	0.7	2.4	–	–	Cc1cc(C)c(CNC(=O)c2cc(C)n(-c3ccccc3)c2C)c(=O)[nH]1	25	–	–	–	–	–	–	–	–
–	–	–	450	110	Cc1cc(C)c(CNC(=O)c2cc(C)n(-c3cccc(NC(=O)CCCCCCC(=O)NO)c3)c2C)c(=O)[nH]1	–	> 60	0.7	0.1	19.8	26.5	Dose-dependent effect	Dose-dependent effect	2
